# Screens (PubChem BioAssay)
# Many of the other results were omitted from the sample, so hits are more common in it than they were.
# CHOP UPR activ: apoptotic UPR (CHOP) activation; CHO-CHOP luciferase reporter, luminescence; percent of tunicamycin response over DMSO baseline; activation, % at 10 µM; actives 0.34% (n = 330,000); AID 449763;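 active = at 10 µM dose, activation of 40% or more, normalized to positive control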;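 also: 100% = tunicamycin at 10 µg/mL and 0% = DMSO alone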
#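 System: CHO-CHOP luciferase reporter cell line | Buffer or medium: F12 medium containing 10% fetal bovine serum | Doses: One dose, 10 µM in 0.5% DMSO | Times: 6 h compound exposure at 37 °C after overnight seeding | Signal: Luciferase luminescence | Read-out: % activation vs tunicamycin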
# TLR4-MyD88 BLA: TLR4-MyD88 interaction inhibition in cells | O00206+Q99836 | HeLa CL3-4 TLR4/MyD88 BLA complementation, FRET ratio | inhibition, % at 8.4 µM | actives 0.18% (n = 200,000); in the data active = inhibition above about 25%;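 also: 0% = vehicle and 100% = reference inhibitor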
# UPR XBP1 act: activators of adaptive arm of unfolded protein response (XBP1) | CHO-XBP1 luciferase reporter, IRE1-XBP1 UPR activation, luminescence; percent of tunicamycin response, DMSO as zero | activation, % at 20 µM | AID 463104 | actives 0.33% (n = 330,000);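 active = versus positive control, 20 µM dose yields 30% or more activation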;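 also: 100% = tunicamycin at 10 µg/mL and 0% = DMSO only wells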
#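 Assay system: CHO-XBP1 luciferase reporter cells; Schedule: 6 h treatment, 37 °C; Detection: glow luminescence from Steady-Glo reagent; Benchmarks: high control tunicamycin 10 µg/mL final, low control DMSO vehicle only.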
# CHOP inh: blocks CHOP induction under ER stress; CHO-K1 CHOP-promoter luciferase, tunicamycin-induced, 15-18 h; inhibition, % at 10 µM; actives 3.8% (n = 220,000);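 active = compounds that reduced the stress-induced luciferase reporter signal by more than about 70% of percent inhibition, limit read from the data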;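 also: 0% = tunicamycin plus vehicle and 100% = wells without tunicamycin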
# NOD2 RIPK2 PPI: NOD2-RIPK2 protein interaction inhibition | CHO BLA complementation NOD2-RIPK2, CCF4 ratio | actives 0.38% (n = 360,000) | inhibition, % at 4.98 µM | AID 624267 | O43353; in the data active = inhibition above about 21%;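 also: 0% = vehicle only and 100% = reference blocker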
# TLR9-MyD88 inh: blocks human TLR9 binding to MyD88; actives 0.21% (n = 340,000); Q9NR96+Q99836; CHO BLA complementation TLR9-MyD88, CCF4 FRET ratio; inhibition, % at 4.98 µM;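 active = inhibition above the mean over all tested compounds plus 3 SD, cut at about 21% in these data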;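 also: 0% = DMSO only wells and 100% = clavulanate BLA inhibitor control wells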
# * hit, by the source's call; / = no result given.
SMILES,CHOP UPR activ,TLR4-MyD88 BLA,UPR XBP1 act,CHOP inh,NOD2 RIPK2 PPI,TLR9-MyD88 inh
Nc1c(C(=O)OCC2CCCO2)c2nc3ccccc3nc2n1-c1ccc2c(c1)OCCO2 (stereo not drawn),-4,21,-7,46,/,/
CC1(C)CC(=O)C(/C=N/c2ncccc2C(=O)O)=C(O)C1,-2,4,0,78*,3,-1
CCOC(=O)c1c(C)nc2sc3c(c2c1-c1ccc(OC)cc1)NC(c1ccccc1)NC3=O (stereo not drawn),0,0,0,46,-4,2
O=C(COc1cc(Cl)c(Cl)cc1Cl)Nc1cccc(O)c1,3,/,-3,79*,6,-4
Cc1ccc(NC(=O)Cn2c(-c3ccc(F)cc3)cnc2SCC(=O)Nc2c(C)cccc2C)cc1,-1,9,-3,81*,-4,-15
CCC1(C)CC(CCNS(=O)(=O)c2ccc(C)cc2)(c2ccc(C)cc2)CCO1 (stereo not drawn),-2,-5,-6,73*,1,-5
CC(C)CC(c1nnnn1CC1CCCO1)N1CCN(c2cccc(Cl)c2)CC1 (stereo not drawn),1,-8,-5,83*,-5,-6
Cc1cc(=O)[nH]c(Nc2ccc(N(C)C)cc2)n1,0,/,-1,/,-1,0
CCOC(=O)CSc1c(-c2ccc(Cl)cc2)[nH]c2ccccc12,4,-23,-3,88*,-9,0
COc1ccc(CC(=O)Nc2cccc(-c3nnc(-c4ccc(C)cc4)o3)c2)cc1OC,-5,9,-3,76*,-3,2
COc1ccc(C2CC(C)(c3ccc(OC)cc3OC)Nc3ccccc3N2)c(OC)c1 (stereo not drawn),2,5,0,80*,-6,1
CCC(C)(C)C1CCC(=NNS(=O)(=O)c2ccc(C)c([N+](=O)[O-])c2)CC1 (stereo not drawn),-2,6,0,70*,-6,4
CCCCCCn1cc(CN2CC(N(C)CCC)CS2(=O)=O)nn1 (stereo not drawn),/,/,/,/,-11,/
COCCn1c(-c2ccc(OC)cc2)nc2ccccc21,1,-6,4,14,-1,4
O=C1CC(NCc2ccncc2)C(=O)N1c1ccc(Cl)cc1 (stereo not drawn),0,1,-1,-13,-4,6
COc1ccc(-n2sc3c(c2=S)-c2cc(OC)ccc2NC3(C)C)cc1,0,8,1,91*,-4,1
CCOC(=O)CN(C(=O)c1ccccc1)c1ccccc1C,-1,2,-2,6,-5,-1
O=C(c1ccc(Cl)cc1)C(Cn1cncn1)C(Sc1ccccc1)c1ccccc1 (stereo not drawn),1,10,0,78*,2,-11
C#CCOCCOCCOCCNc1nc(N2CCN(C(=O)CCCCCCCCCCNC(=O)Cn3cc(C[C@@H](C)O)nn3)CC2)nc(N2CCN(C(=O)CCCCCCCCCCNC(=O)[C@H](CCCCN)n3cc(CCCC(=O)O)nn3)CC2)n1,0,/,1,/,-9,-2
Cc1ccc(N(CC(O)Cn2c3ccccc3c3ccccc32)S(C)(=O)=O)cc1 (stereo not drawn),1,14,-3,83*,-3,1
Cc1ccc2nc(SCC(=O)Nc3cc(C(C)(C)C)nn3-c3ccccc3)[nH]c2c1,0,-6,-1,72*,0,-2
CCn1cc(C(=O)O)c(=O)c2ccc(Cc3ccccc3)nc21,/,/,/,9,/,/
CC(C)(C)c1cc(CCC(=O)NNC(=S)NC(=O)c2ccccc2)cc(C(C)(C)C)c1O,20,-3,23,109*,5,3
CN1CCN(C2=C(Cl)C(=O)c3ccccc3C2=O)CC1,/,/,/,/,-1,0
CC(=O)Nc1ccc(NC(=O)c2ccc(Cn3cc(Cl)cn3)cc2)cc1,-1,-8,-4,92*,-3,-13
CC(C)N1CCN(Cc2cc3ccccc3[nH]2)CC1CCO (stereo not drawn),-1,/,-5,/,1,-5
COc1cc(OC)cc(-c2cc(N)n(S(=O)(=O)c3cccc4nsnc34)n2)c1,0,/,0,10,-1,-2
COc1ccccc1N1CCN(C2CCCN(C(=O)c3ccsc3)C2)CC1 (stereo not drawn),0,/,-1,/,-3,-1
